This is an account of results in ChEMBL document CHEMBL5674869, “The Histone Methyltransferase Inhibitor A-366 Uncovers a Role for G9a/GLP in the Epigenetics of Leukemia” (PLoS One, 2015).

The subject of data set [1] is MDA-MB-231. As to the kind of experiment: Antiproliferative activity against human MDA-MB-231 cells assessed as inhibition of colony formation at 10 uM after 14 days by crystal violet staining based clonogenic assay. Type of data set: functional, cell-based. To be noted: time 14.0 day. The procedure, abridged:
(§1)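 Clonogenic assay: 500 live cells per well were seeded into six-well plates in drug-free medium. Compound diluted in culture medium was added 24 h later. Cells were cultured at 37°C, then fixed and stained with 0.2% crystal violet. Colonies were counted on an automated colony counter.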

Data set [2] deals with HT-1080. As to the kind of experiment: Antiproliferative activity against human HT-1080 cells after 5 days by Cell-Titer-Glo assay. Type of data set: functional, cell-based. To be noted: HT-1080, 120 h. The procedure, abridged: (§2)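 ATCC tumor lines were grown in their recommended media with 10% FBS and STR-authenticated. Cells were exposed to compound for the stated number of days. Viable cells were read by CellTiter-Glo endpoint. Inhibition was the ratio of treated to untreated wells, with cell-free wells set as 100% inhibition. The EC50 was taken from the dose response.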

The target of data set [3] is T1, Histone-lysine N-methyltransferase EHMT2 (Homo sapiens) (UniProt Q96KQ7).
T1 sequence (whole entry): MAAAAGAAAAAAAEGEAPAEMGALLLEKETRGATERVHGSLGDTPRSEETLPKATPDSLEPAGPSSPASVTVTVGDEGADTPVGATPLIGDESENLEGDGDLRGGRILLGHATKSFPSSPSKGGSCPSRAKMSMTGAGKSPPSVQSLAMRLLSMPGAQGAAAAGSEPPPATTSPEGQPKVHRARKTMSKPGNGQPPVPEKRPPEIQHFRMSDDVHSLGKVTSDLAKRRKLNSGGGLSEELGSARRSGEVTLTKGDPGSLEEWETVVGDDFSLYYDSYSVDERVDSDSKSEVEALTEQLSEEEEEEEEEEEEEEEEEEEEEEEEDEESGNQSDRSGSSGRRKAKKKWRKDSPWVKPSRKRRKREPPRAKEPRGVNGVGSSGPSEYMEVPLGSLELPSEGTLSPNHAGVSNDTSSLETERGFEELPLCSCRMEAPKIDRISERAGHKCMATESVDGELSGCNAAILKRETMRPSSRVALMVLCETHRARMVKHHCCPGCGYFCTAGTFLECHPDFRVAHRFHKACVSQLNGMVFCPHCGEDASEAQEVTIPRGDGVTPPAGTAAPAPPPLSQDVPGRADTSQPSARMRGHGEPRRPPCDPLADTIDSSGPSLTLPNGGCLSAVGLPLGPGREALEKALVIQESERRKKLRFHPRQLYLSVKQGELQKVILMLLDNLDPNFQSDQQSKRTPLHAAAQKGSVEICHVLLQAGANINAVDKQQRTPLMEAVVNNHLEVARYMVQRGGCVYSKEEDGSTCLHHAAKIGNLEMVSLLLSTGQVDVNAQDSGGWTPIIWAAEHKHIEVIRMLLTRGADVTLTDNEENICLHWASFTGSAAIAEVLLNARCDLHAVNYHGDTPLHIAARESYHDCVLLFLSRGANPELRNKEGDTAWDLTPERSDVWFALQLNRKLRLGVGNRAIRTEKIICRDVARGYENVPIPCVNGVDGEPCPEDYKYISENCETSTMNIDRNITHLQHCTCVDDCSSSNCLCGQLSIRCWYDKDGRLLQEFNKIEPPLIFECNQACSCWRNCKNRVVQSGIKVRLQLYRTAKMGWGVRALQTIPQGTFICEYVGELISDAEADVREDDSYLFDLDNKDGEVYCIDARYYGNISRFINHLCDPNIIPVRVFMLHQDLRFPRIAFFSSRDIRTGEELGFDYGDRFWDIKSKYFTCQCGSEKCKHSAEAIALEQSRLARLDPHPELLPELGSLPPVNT
Nature of the data set: Inhibition of G9a in human PC-3 cells assessed as effect on H3k4me3 levels at 0.3 to 3 uM after 72 hrs by Western blot analysis. Type of data set: cell-based. The following applies: dose 0.3-3 µM. The gist of the method:
(§3)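 PC-3 prostate cells incubated with DMSO, 0.3 or 3 μM compound for 72 h. Lysates probed by western blot with antibodies to H3K9me2, H3K4me2, H3K4me3, H3K9me3, H4K20me1, H4K20me3, H3K36me2 and H3K27me3.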

For data set [4], the target named is T1, Histone-lysine N-methyltransferase EHMT2 (Homo sapiens). As to the kind of experiment: Inhibition of G9a in human PC-3 cells assessed as effect on H3k9me3 levels at 0.3 to 3 uM after 72 hrs by Western blot analysis. To be noted: dose 0.3-3 µM. In kind it is cell-based. The gist of the method: as §3
Data set [5] concerns MDA-MB-231. Nature of the data set: Antiproliferative activity against human MDA-MB-231 cells assessed as effect on colony formation at 0.1 to 10 uM after 14 days by crystal violet staining based clonogenic assay. Type of data set: functional, cell-based. The following applies: dose 0.1-10 µM, time 14.0 day. The gist of the method:
as §1

The test system of data set [6] is HT-1080. Nature of the data set: Antiproliferative activity against human HT-1080 cells upto 10 uM after 2 days by Cell-Titer-Glo assay. In kind it is functional, cell-based. The following applies: time 2.0 day. The gist of the method:
as §2

Data set [7] has as its system HT-1080. As to the kind of experiment: Antiproliferative activity against human HT-1080 cells upto 10 uM after 5 days by Cell-Titer-Glo assay. In kind it is functional, cell-based. The following applies: time 5.0 day. The procedure, abridged:
as §2

In data set [8] the test system is MV4-11. Nature of the data set: Antiproliferative activity against human MV4-11 cells after 14 days by Cell-titer Glo assay. In kind it is functional, cell-based. The following applies: time 14.0 day. The procedure, abridged: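 Leukemia cells (MV4;11 or HL-60) in medium with 10% FBS were treated with a dose range of compound for 14 days. Proliferation was read by CellTiter-Glo endpoint, with inhibition set against untreated controls and cell-free wells as 100% inhibition. Viability was also measured in parallel by trypan blue exclusion.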

Data set [9] deals with MV4-11. Nature of the data set: Induction of cell morphology change in human MV4-11 cells assessed as increase in cytoplasm-nucleus ratio and nuclear lobulation at 5 uM after 10 days by Wright- Geimsa staining analysis. Type of data set: functional, cell-based. The following applies: time 10.0 day. The procedure, abridged: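 MV4;11 cells exposed to DMSO or 5 μM compound for 10 days, then stained with a Wright-Giemsa kit. Morphology was examined for cytoplasm:nucleus ratio and nuclear lobulation.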

Another data set has as its system Mus musculus. Nature of the data set: Decrease in H3K9me2 level in SCID/beige mouse tumor xenografted with human MV4-11 cells at 30 mg/kg/day via osmotic-mini pump for 14 days by alphaLisa assay. To be noted: Neoplasm, time 14.0 day. Type of data set: functional, organism-based. The gist of the method: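 Female SCID-beige mice, 6–8 weeks old, received 5 x 10^6 MV4;11 cells in 50% Matrigel subcutaneously in the flank. At about 200 mm3, compound was given at 30 mg/kg/day by osmotic mini-pump in 98% PEG-400/2% Tween-80. In the PK/PD arm, tumors were harvested at the stated day and H3K9me2 was measured by AlphaLISA relative to vehicle.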

The nature of data set [10]: Drug level in SCID/beige mouse tumor xenografted with human MV4-11 cells at 30 mg/kg/day via osmotic-mini pump. Type of data set: ADME, organism-based, Neoplasm. The following applies: in vivo. The gist of the method: (§4)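 Tumor-bearing SCID-beige female mice (6–8 wk) with subcutaneous flank MV4;11 xenografts (5 x 10^6 cells in 50% Matrigel, grown to ~200 mm3). Compound given by osmotic mini-pump at 30 mg/kg/day in 98% PEG-400/2% Tween-80. Separate PK/PD arm sacrificed after 2, 7 and 14 days of treatment; plasma and tissues collected and analyzed for drug levels.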

Data set [11] can be described thus: Drug level in SCID/beige mouse muscle xenografted with human MV4-11 cells at 30 mg/kg/day via osmotic-mini pump. The following applies: in vivo. Type of data set: ADME, organism-based, Muscle tissue. The gist of the method:
as §4

Data set [12] in a line: Drug level in SCID/beige mouse brain xenografted with human MV4-11 cells at 30 mg/kg/day via osmotic-mini pump. Type of data set: ADME, organism-based. To be noted: in vivo. The gist of the method:
as §4

For another data set, the system named is HL-60 (human). As to the kind of experiment: Induction of cell cycle arrest in human HL-60 cells assessed as increase in G1 phase cells after 4 days by propidium iodide staining based flow cytometry. To be noted: time 4.0 day.

Calls of active or inactive are those of the source. The calls are words filed in the database; no cut-off is given here.

Consider `COc1cc2c(NC3CCN(C(C)C)CC3)nc(C3CCCCC3)nc2cc1OCCCN1CCCC1`, for which, in the data set on MDA-MB-231 [1], the result was Active. Also, the concentration for a half-maximal effect (EC50) in the data set on HT-1080 [2] worked out at 500 nM.

On to `COc1cc2c(cc1OCCCN1CCCC1)N=C(N)C21CCC1`, for which the inhibition result in [3] and in data set [4] was “inactive” each time. Also, the outcome in the data set with MDA-MB-231 [5], in the data set with HT-1080 [6] and with HT-1080 [7] was inactive. Also, the outcome in the data set on MV4-11 [8], with MV4-11 [9] and in the data set with HL-60 (human) was Active. The inhibition result with Mus musculus was “Active”. Also, the Drug uptake entry in [10], in data set [11] and in data set [12] was “Active” in each case.
